The pEC50 is −log10 of the EC50, conventionally taken in molar units. What is called bioavailability is the share of a dose that reaches the circulation, judged against a reference dose that is usually intravenous. A higher bioavailability goes with good availability. The AUC(0-inf) is the area under the concentration-time curve extrapolated to infinity. Usually half-life stands for how long it takes for the measured level to halve. A low value points to rapid decline. Broadly, the clearance is a measure of how efficiently the substance is removed, as volume per time. Low readings indicate inefficient removal, high ones efficient removal.

Here are results for eleven compounds from ChEMBL document CHEMBL1151869, “Discovery of novel 3,6-disubstituted 2-pyridinecarboxamide derivatives as GK activators” (Bioorg Med Chem Lett, 2009).

One data set addresses T1, Hexokinase-4 (Homo sapiens, UniProt P35557).
T1 sequence (P35557 whole entry): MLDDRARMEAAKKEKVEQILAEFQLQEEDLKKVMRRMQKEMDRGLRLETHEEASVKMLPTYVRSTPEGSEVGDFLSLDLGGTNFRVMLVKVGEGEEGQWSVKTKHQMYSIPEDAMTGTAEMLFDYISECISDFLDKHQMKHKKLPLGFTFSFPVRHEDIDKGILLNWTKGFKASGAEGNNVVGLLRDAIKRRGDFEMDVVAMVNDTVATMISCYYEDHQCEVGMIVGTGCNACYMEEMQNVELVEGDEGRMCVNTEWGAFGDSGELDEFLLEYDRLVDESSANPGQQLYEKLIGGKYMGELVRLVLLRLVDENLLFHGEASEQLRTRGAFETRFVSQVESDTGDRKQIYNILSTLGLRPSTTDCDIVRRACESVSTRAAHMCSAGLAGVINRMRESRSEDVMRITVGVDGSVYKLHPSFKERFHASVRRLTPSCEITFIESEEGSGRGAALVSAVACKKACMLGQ
Nature of the data set: Activation of glucokinase.

Data set [1] is described as follows: Hepatic availability in rat hepatocytes. The format is ADME, cell-based, Hepatocyte.
Data set [2] has as its system Rattus norvegicus. Nature of the data set: Reduction in plasma glucose level in overnight fasted Wistar rat at 30 mg/kg, po treated after 30 mins of glucose challenge measured after 1 to 3 hrs by oral glucose tolerance test. The format is functional, organism-based. Further details: dose 30 mg/kg. An outline of the steps:
(§1)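 Nine-week-old male Wistar rats, fasted overnight, given oral dose (30 mpk) or vehicle (0.5% methylcellulose), then an oral glucose challenge (2 g/kg) 30 min later. Blood glucose read just before the challenge and at 30, 60, 90, 120, 150 and 210 min after; AUC taken from the glucose time course.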

A short description of data set [3]: Oral bioavailability in rat at 3 mg/kg, po. The format is ADME, organism-based. To be noted: in vivo.
A short description of data set [4]: AUC (0 to infinity) in rat at 1 mg/kg, iv. The data set is classed as ADME, organism-based. Details: dose 1 mg/kg, route intravenous, time infinity. The following applies: plasma.
Data set [5] is described as follows: Half life in rat at 1 mg/kg, iv. The format is ADME, organism-based. Further details: dose 1 mg/kg, route intravenous. The following applies: in vivo.
Data set [6] in a line: Volume of distribution at steady state in rat at 1 mg/kg, iv. The following applies: in vivo, read-out: Vdss. Further details: dose 1 mg/kg, route intravenous. The format is ADME, organism-based.
The nature of data set [7]: AUC (0 to infinity) in rat at 3 mg/kg, po. The format is ADME, organism-based. Further details: dose 3 mg/kg, route oral, time infinity. The following applies: plasma.
A short description of data set [8]: Plasma clearance in rat at 1 mg/kg, iv. The format is ADME, organism-based. Further details: dose 1 mg/kg, route intravenous.
The test system of data set [9] is Rattus norvegicus. Nature of the data set: Reduction in glucose AUC in overnight fasted Wistar rat at 30 mg/kg, po treated after 30 mins of glucose challenge measured after 3.5 hrs by oral glucose tolerance test. The data set is classed as functional, organism-based. Further details: dose 30 mg/kg. An outline of the steps:
as §1

pEC50: −log10 of the molar value. The source made the active and inactive calls. The calls are words filed in the database; no cut-off is given here.

Turning to `COc1cccc(Sc2ccc(Sc3nnc[nH]3)nc2C(=O)Nc2nccs2)c1`, the pEC50 on Hexokinase-4 was 6.80.
`O=C(Nc1nccs1)c1nc(Sc2nnc[nH]2)ccc1Sc1ccccc1F` gave a pEC50 at Hexokinase-4 of 7.24. The same compound gave a Fh in [1] of 71%.
On Hexokinase-4, `Cc1csc(NC(=O)c2cc(Sc3nncn3C)ccc2Sc2ccc(F)cc2)n1` gave a pEC50 of 6.01.
The compound `O=C(Nc1nccs1)c1nc(Sc2nnc[nH]2)ccc1Sc1ccc(C(F)(F)F)cc1` had a pEC50 at Hexokinase-4 of 6.80.
In turn, `COc1ccc(Sc2ccc(Sc3nnc[nH]3)nc2C(=O)Nc2nccs2)cc1` gave a pEC50 at Hexokinase-4 of 6.92. This compound had a Fh in data set [1] of 35%.
`Cn1cnnc1Sc1ccc(Sc2ccc(F)cc2)c(C(=O)Nc2nccs2)n1` had a pEC50 at Hexokinase-4 of 6.92.
As for `O=C(Nc1nccs1)c1nc(Sc2nnc[nH]2)ccc1Sc1cccc(F)c1`, at Hexokinase-4, the pEC50 was 7.40. In data set [1], this compound had a Fh of 89%.
`Cc1csc(NC(=O)c2nc(Sc3nncn3C)ccc2Sc2ccc(F)cc2)n1` showed a pEC50 at Hexokinase-4 of 6.60.
With `O=C(Nc1nccs1)c1nc(Sc2nnc[nH]2)ccc1Sc1ccc(F)cc1`, the result with Rattus norvegicus [2] and in the data set with Rattus norvegicus [9] was Active. This compound also returned a bioavailability in data set [3] of 23%. Also, the AUC(0-inf) in data set [4] was 4.9 µM·h; in [7], 3.3 µM·h. The compound also had a half-life in [5] of 4 h. Further, the Vd in [6] is 0.5 L/kg. Further, the Fh in [1] came to 100%. For the same compound, in data set [8], the clearance is 8.8 mL/min/kg.
`O=C(Nc1nccs1)c1nc(Sc2nnc[nH]2)ccc1Sc1ccccc1` showed a negative-log EC50 (pEC50) on Hexokinase-4 of 7.42. The compound further showed a Fh in data set [1] of 77%.
Regarding `Cc1cccc(Sc2ccc(Sc3nnc[nH]3)nc2C(=O)Nc2nccs2)c1`, the pEC50 at Hexokinase-4 was 7.00. Besides, the Fh in data set [1] turned out to be 69%.
